# According to ChEMBL document CHEMBL1146564, “Absolute configuration of sesquiterpenes from Crossopetalum tonduzii and their inhibitory effects on Epstein-Barr virus early antigen activation in Raji cells” (J Nat Prod, 2003):
# How the values were obtained:
# Format in all cases: cell-based
# Raji [1] = assay: Inhibition of 12-O-tetradecanoylphorbol-13-acetate-induced EBV-early antigen activation in human Raji cells at 100 molar ratio after 48 hrs relative to TPA; parameters: scale not given: the % may be the effect or the level left; details: human gammaherpesvirus 4
# Summary of the method: (§1)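 EBV-EA induction in Raji cells (RPMI-1640). Cells were held 48 h at 37 °C with n-butyric acid (4 mmol), TPA (32 pmol = 20 ng/mL) and compound at 10–1000 mol ratio/TPA (0.32–32 nmol). EA-positive cells were detected on smears by indirect immunofluorescence. Induction is expressed as percentage relative to the TPA-only positive control. β-Carotene served as reference.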
# Raji [2] = assay: Inhibition of 12-O-tetradecanoylphorbol-13-acetate-induced EBV-early antigen activation in human Raji cells at 500 molar ratio after 48 hrs relative to TPA; parameters: scale not given: the % may be the effect or the level left; details: human gammaherpesvirus 4; summary of the method: as §1
# Raji [3] = assay: Inhibition of 12-O-tetradecanoylphorbol-13-acetate-induced EBV-early antigen activation in human Raji cells at 1000 molar ratio after 48 hrs relative to TPA; parameters: scale not given: the % may be the effect or the level left; details: human gammaherpesvirus 4; summary of the method: as §1
# Raji [4] = assay: Inhibition of 12-O-tetradecanoylphorbol-13-acetate-induced EBV-early antigen activation in human Raji cells at 10 molar ratio after 48 hrs relative to TPA; parameters: scale not given: the % may be the effect or the level left; details: human gammaherpesvirus 4; summary of the method: as §1
# [5] = Cytotoxicity against human Raji cells assessed as cell viability at 1000 molar ratio/TPA after 48 hrs; details: read-out: Activity
# Summary of the method: (§2)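 Raji cells (EBV genome-carrying Burkitt's lymphoma lymphoblastoid line) in RPMI-1640 were incubated 48 h at 37 °C with n-butyric acid (4 mmol), TPA (32 pmol = 20 ng/mL) and test compound at 10, 100, 500 or 1000 mol ratio to TPA (0.32, 3.2, 16, 32 nmol). Viability is given as percentage of Raji cells.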
# [6] = Cytotoxicity against human Raji cells assessed as cell viability at 500 molar ratio/TPA after 48 hrs; details: read-out: Activity; summary of the method: as §2
# [7] = Cytotoxicity against human Raji cells assessed as cell viability at 100 molar ratio/TPA after 48 hrs; details: read-out: Activity; summary of the method: as §2
# [8] = Cytotoxicity against human Raji cells assessed as cell viability at 10 molar ratio/TPA after 48 hrs; details: read-out: Activity; summary of the method: as §2
Compound,Activity (Raji [1]),Activity (Raji [2]),Activity (Raji [3]),Activity (Raji [4]),"viability at 48 h, 1000 molar ratio/TPA [5]","viability at 48 h, 500 molar ratio/TPA [6]","viability at 48 h, 100 molar ratio/TPA [7]","viability at 48 h, 10 molar ratio/TPA [8]"
CCC(C)C(=O)OC[C@]12[C@H](OC(=O)c3ccccc3)[C@@H](O)[C@@H]3[C@@H](O)[C@]1(OC3(C)C)[C@@](C)(O)C[C@H](OC(C)=O)[C@@H]2OC(C)=O (stereo not given in full),74%,32.7%,0%,90.1%,60%,> 80%,> 80%,> 80%
CCC(C)C(=O)OC[C@]12[C@H](OC(=O)c3ccccc3)[C@@H](OC(C)=O)[C@@H]3[C@@H](OC(C)=O)[C@]1(OC3(C)C)[C@@](C)(O)C[C@H](OC(C)=O)[C@@H]2OC(C)=O (stereo not given in full),79.2%,22%,0%,96.7%,70%,> 80%,> 80%,> 80%
CC1=C(/C=C/C(C)=C/C=C/C(C)=C/C=C/C=C(C)/C=C/C=C(C)/C=C/C2=C(C)CCCC2(C)C)C(C)(C)CCC1 [BETA CAROTENE],,,8.6%,100%,,80%,100%,100%
CCC(C)C(=O)OC[C@]12[C@H](OC(=O)c3ccccc3)[C@@H](OC(C)=O)[C@@H]3[C@@H](OC(C)=O)[C@]1(OC3(C)C)[C@@](C)(O)C[C@H](OC(=O)c1ccccc1)[C@@H]2OC(C)=O (stereo not given in full),75.9%,33.8%,4.6%,96%,60%,> 80%,> 80%,> 80%
CCC(C)C(=O)OC[C@]12[C@H](OC(=O)c3ccccc3)[C@@H](OC(C)=O)[C@@H]3[C@@H](O)[C@]1(OC3(C)C)[C@@](C)(O)C[C@H](OC(C)=O)[C@@H]2OC(C)=O (stereo not given in full),77.4%,21.8%,0%,94.1%,70%,> 80%,> 80%,> 80%
CCC(C)C(=O)OC[C@]12[C@H](OC(=O)c3ccccc3)[C@@H](OC(C)=O)[C@@H]3[C@@H](OC(C)=O)[C@]1(OC3(C)C)[C@@](C)(O)C[C@H](O)[C@@H]2OC(C)=O (stereo not given in full),73.7%,31.2%,0%,90.5%,60%,> 80%,> 80%,> 80%
